Data published in EPA's CvTdb concentration-time database.

Assays:
Rat [1] = assay: concentration in plasma after dosing; details: 2 h; dosed: Wyeth-14643; 2.0 mg/kg; iv; Male; Sprague-Dawley
Rat [2] = assay: concentration in thymus after dosing; details: 5 h; dosed: Bis 2-Chloroethoxy Methane; 20 mg/kg; iv; Male; F344
Rat [3] = assay: concentration in heart after dosing; details: 1 h; dosed: Bis 2-Chloroethoxy Methane; 20 mg/kg; iv; Female; F344
Rat [4] = assay: concentration in thymus after dosing; details: 2 h; dosed: Bis 2-Chloroethoxy Methane; 20 mg/kg; iv; Female; F344
Rat [5] = assay: concentration in plasma after dosing; details: 10 min; dosed: Bis 2-Chloroethoxy Methane; 20 mg/kg; iv; Male; F344
Rat [6] = assay: concentration in liver after dosing; details: 4 h; dosed: Bis 2-Chloroethoxy Methane; 20 mg/kg; iv; Male; F344
Rat [7] = assay: concentration in liver after dosing; details: 2 h; dosed: Bis 2-Chloroethoxy Methane; 20 mg/kg; iv; Female; F344
Rat [8] = assay: concentration in plasma after dosing; details: 1 h; dosed: Bis 2-Chloroethoxy Methane; 20 mg/kg; iv; Female; F344
Rat [9] = assay: concentration in plasma after dosing; details: dosed: Fluorotelomer alcohol 8+2, 12 mg/kg, oral, Male, Harlan Sprague Dawley
Rat [10] = assay: concentration in plasma after dosing; details: dosed: Fluorotelomer alcohol 8+2, 12 mg/kg, oral, Male, Harlan Sprague Dawley; remark: listed apart in the source
Rat [11] = assay: concentration in plasma after dosing; details: dosed: Fluorotelomer alcohol 8+2, 12 mg/kg, iv, Male, F344
Rat [12] = assay: concentration in liver after dosing; details: 0.5 h; dosed: Fluorotelomer alcohol 8+2; 80 mg/kg; oral; Female; Harlan Sprague Dawley
Rat [13] = assay: concentration in liver after dosing; details: 12 h; dosed: Fluorotelomer alcohol 8+2; 24 mg/kg; oral; Male; Harlan Sprague Dawley
Rat [14] = assay: concentration in brain after dosing; details: 6 h; dosed: Fluorotelomer alcohol 8+2; 24 mg/kg; oral; Male; Harlan Sprague Dawley
Rat [15] = assay: concentration in liver after dosing; details: 1 h; dosed: Fluorotelomer alcohol 8+2; 24 mg/kg; oral; Male; Harlan Sprague Dawley
Rat [16] = assay: concentration in plasma after dosing; details: 10 min; dosed: Di-n-butyl phthalate; 20 mg/kg; iv; Male; Sprague-Dawley
Rat [17] = assay: concentration in plasma after dosing; details: 2 h; dosed: Di-n-butyl phthalate; 50 mg/kg; oral; Male; Sprague-Dawley
Rat [18] = assay: concentration in liver after dosing; details: 1 h; dosed: Perfluorodecanoic acid; 10 mg/kg; oral; Female; Harlan Sprague Dawley
Rat [19] = assay: concentration in liver after dosing; details: 864 h; dosed: Perfluorodecanoic acid; 10 mg/kg; oral; Male; Harlan Sprague Dawley
Rat [20] = assay: concentration in plasma after dosing; details: dosed: Perfluorodecanoic acid, 2 mg/kg, iv, Male, F344
Rat [21] = assay: concentration in liver after dosing; details: 24 h; dosed: Perfluorodecanoic acid; 10 mg/kg; oral; Male; Harlan Sprague Dawley
Rat [22] = assay: concentration in liver after dosing; details: 1 h; dosed: Perfluorodecanoic acid; 10 mg/kg; oral; Male; Harlan Sprague Dawley
Rat [23] = assay: concentration in plasma after dosing; details: 3 h; dosed: Primidone; 80 mg/kg; oral; Male; F344
Rat [24] = assay: concentration in plasma after dosing; details: 6 h; dosed: Primidone; 30 mg/kg; oral; Female; F344
Rat [25] = assay: concentration in plasma after dosing; details: 6 h; dosed: Primidone; 80 mg/kg; oral; Male; F344
Rat [26] = assay: concentration in plasma after dosing; details: 1.5 h; dosed: Primidone; 80 mg/kg; oral; Female; F344
Rat [27] = assay: concentration in plasma after dosing; details: 1.5 h; dosed: Primidone; 80 mg/kg; oral; Male; F344
Rat [28] = assay: concentration in plasma after dosing; details: 30 h; dosed: Primidone; 130 mg/kg; oral; Male; F344
Rat [29] = assay: concentration in plasma after dosing; details: 0.25 h; dosed: Primidone; 30 mg/kg; oral; Male; F344
Rat [30] = assay: concentration in thymus after dosing; details: 20 min; dosed: Thiodiglycolic Acid; 20 mg/kg; iv; Female; Harlan Sprague Dawley
Rat [31] = assay: concentration in heart after dosing; details: 1 h; dosed: Thiodiglycolic Acid; 20 mg/kg; iv; Male; Harlan Sprague Dawley
Rat [32] = assay: concentration in heart after dosing; details: 6.667 h; dosed: Thiodiglycolic Acid; 20 mg/kg; iv; Female; Harlan Sprague Dawley
Rat [33] = assay: concentration in thymus after dosing; details: 4 h; dosed: Thiodiglycolic Acid; 20 mg/kg; iv; Female; Harlan Sprague Dawley
Rat [34] = assay: concentration in plasma after dosing; details: dosed: dichloroacetic acid, 40 mg/kg, oral, Female, Harlan Sprague Dawley
Rat [35] = assay: concentration in plasma after dosing; details: dosed: dichloroacetic acid, 100 mg/kg, oral, Male, F344
dog = details: dosed: tetrachloroethylene, 72 ppm, inhalation, duration: 4 hr, male, beagle
Procedure, shortened: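 Points were largely digitised from plot screenshots with WebPlotDigitizer or otherwise copied from tables, and they remain in the units each source reported. They come from published in vivo toxicokinetic studies and two structured collections. Sampling and analytical methods follow each source and were often not reported.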

Cc1cccc(Nc2cc(Cl)nc(SCC(=O)O)n2)c1C
concentration in plasma (Rat [1]): 870 ng/mL

ClCCOCOCCCl [Bis 2-Chloroethoxy Methane]
concentration in thymus (Rat [2]): 49 ng/g
concentration in heart (Rat [3]): 1380 ng/g
concentration in thymus (Rat [4]): 264 ng/g
concentration in plasma (Rat [5]): 9480 ng/mL
concentration in liver (Rat [6]): 161 ng/g
concentration in liver (Rat [7]): 70.7 ng/g
concentration in plasma (Rat [8]): 900 ng/mL

OCCC(F)(F)C(F)(F)C(F)(F)C(F)(F)C(F)(F)C(F)(F)C(F)(F)C(F)(F)F [Fluorotelomer alcohol 8+2]
concentration in plasma (Rat [9]; 0.75 h): 318 ng/mL
concentration in plasma (Rat [9]; 12 h): 6.78 ng/mL
concentration in plasma (Rat [10]; 1 h): 255 ng/mL
concentration in plasma (Rat [10]; 24 h): 3.4 ng/mL
concentration in plasma (Rat [11]; 1 h): 662 ng/mL
concentration in plasma (Rat [11]; 6 h): 38.1 ng/mL
concentration in liver (Rat [12]): 15900 ng/g
concentration in liver (Rat [13]): 968 ng/g
concentration in brain (Rat [14]): 544 ng/g
concentration in liver (Rat [15]): 4650 ng/g

CCCCOC(=O)c1ccccc1C(=O)O [Mono-n-butyl phthalate]
concentration in plasma (Rat [16]): 28800 ng/mL
concentration in plasma (Rat [17]): 3690 ng/mL

O=C(O)C(F)(F)C(F)(F)C(F)(F)C(F)(F)C(F)(F)C(F)(F)C(F)(F)C(F)(F)C(F)(F)F [Perfluorodecanoic acid]
concentration in liver (Rat [18]): 48000 ng/g
concentration in liver (Rat [19]): 47900 ng/g
concentration in plasma (Rat [20]; 24 h): 4280 ng/mL
concentration in plasma (Rat [20]; 1848 h): 646 ng/mL
concentration in liver (Rat [21]): 105000 ng/g
concentration in liver (Rat [22]): 58100 ng/g

CCC1(c2ccccc2)C(=O)NC(=O)NC1=O [Phenobarbital]
concentration in plasma (Rat [23]): 5240 ng/mL
concentration in plasma (Rat [24]): 990 ng/mL
concentration in plasma (Rat [25]): 5320 ng/mL
concentration in plasma (Rat [26]): 800 ng/mL
concentration in plasma (Rat [27]): 3100 ng/mL
concentration in plasma (Rat [28]): 1780 ng/mL
concentration in plasma (Rat [29]): 340 ng/mL

O=C(O)CSCC(=O)O [Thiodiglycolic Acid]
concentration in thymus (Rat [30]): 5770 ng/g
concentration in heart (Rat [31]): 1520 ng/g
concentration in heart (Rat [32]): 246 ng/g
concentration in thymus (Rat [33]): 637 ng/g

O=C(O)C(Cl)Cl [dichloroacetic acid]
concentration in plasma (Rat [34]; 5 min): 5140 ng/mL
concentration in plasma (Rat [34]; 1.25 h): 4620 ng/mL
concentration in plasma (Rat [35]; 2 min): 2560 ng/mL
concentration in plasma (Rat [35]; 1.25 h): 43500 ng/mL

O=C(O)C(Cl)(Cl)Cl [trichloroacetic acid]
amount in urine after dosing (dog; 22 h): 4.04 mg
amount in urine after dosing (dog; 46 h): 1.08 mg
amount in urine after dosing (dog; 70 h): 1.11 mg
